In brackets after ≈: the same amount, converted by molar mass.
Tests used:
[1] = system: Enterococcus faecalis; assay: In vitro minimum inhibitory concentration for Streptococcus faecalis ATCC 10541; type: functional
Procedure, shortened: (§1)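 Serial 2-fold agar dilution in Mueller Hinton medium, run alongside a reference quinolone. Inoculum adjusted to 10⁸ cfu/mL; compound range 0.007–16 μg/mL.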

[2] = system: Proteus vulgaris; assay: In vitro minimum inhibitory concentration for Proteus vulgaris ATCC 8427; type: functional; procedure, shortened: as §1
[3] = system: Bacillus cereus; assay: In vitro minimum inhibitory concentration for Bacillus cereus ATCC 11778; type: functional; procedure, shortened: as §1
[4] = system: Pseudomonas aeruginosa; assay: In vitro minimum inhibitory concentration for Pseudomonas aeruginosa ATCC 10145; type: functional; procedure, shortened: as §1
[5] = system: Staphylococcus epidermidis; assay: In vitro minimum inhibitory concentration for Staphylococcus epidermidis ATCC 155-1; type: functional; procedure, shortened: as §1
[6] = AUC (0-4 hr) ug/ml/h; type: ADME, cell-free; set-up: time < 4 hr; concentration or dose not given beside the values; conditions: plasma
Procedure, shortened: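 Mice dosed once orally at 50 mg/kg; blood taken from groups of six mice at 0.5, 1, 2 and 4 h. Serum drug assayed by disk agar diffusion bioassay (Bacillus subtilis ATCC 6633 on Seed Agar, 37 °C, 18 h), giving total activity.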

[7] = HPLC capacity factor (k'); type: ADME
Procedure, shortened: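 Ion-pair reversed-phase HPLC on ODS-2 (10 μm) at 45 °C. Mobile phase: 10 mM sodium heptanesulfonate plus 50 mM KH2PO4 (pH 3.5)–methanol 45:55, 1 mL/min. Samples at 100 μg/mL in DMF, injected in duplicate, UV 280 nm. k' = (tR − t0)/t0.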

[8] = system: Staphylococcus aureus; assay: In vitro minimum inhibitory concentration for Staphylococcus aureus ATCC 25178; type: functional; procedure, shortened: as §1
[9] = system: Morganella morganii; assay: In vitro minimum inhibitory concentration for Morganella morganii ATCC 8019; type: functional; procedure, shortened: as §1
[10] = system: Klebsiella pneumoniae; assay: In vitro minimum inhibitory concentration to inhibit Klebsiella pneumoniae ATCC 10031; type: functional; procedure, shortened: as §1
[11] = system: Enterobacter cloacae; assay: In vitro minimum inhibitory concentration for Enterobacter cloacae ATCC 23355; type: functional
[12] = system: Bacillus subtilis; assay: In vitro minimum inhibitory concentration for Bacillus subtilis ATCC 6633; type: functional; procedure, shortened: as §1
[13] = system: Escherichia coli; assay: In vitro minimum inhibitory concentration for Escherichia coli ATCC 10799; type: functional; procedure, shortened: as §1
[14] = Solubility (buffer pH 7.4); type: physicochemical; conditions: read-out: S
Procedure, shortened: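 Excess solid shaken in 0.05 M phosphate buffer pH 7.4 for 24 h at 25 °C. Suspension filtered through 0.22 μm, discarding the first portion. Filtrate diluted in 0.1 N HCl or 0.1 N NaOH and read by UV at the compound's absorbance maximum.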

[15] = Measured ionization constant (pKa); type: physicochemical; conditions: read-out: pKa1
Procedure, shortened: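 Spectrophotometric titration at 20 ± 1 °C, 0.1 M ionic strength, pH varied with H2SO4 or NaOH made up in the compound stock. Absorbance followed at compound-specific wavelengths chosen from 200–400 nm scans. pKa1 and pKa2 taken as the inflection points of the two-step absorbance vs pH curve.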

C[C@H]1N(c2cc3c(cc2F)c(=O)c(C(=O)O)cn3C2CC2)C[C@]1(C)N
MIC [1]: 2 µg/mL (≈ 5.79 µM)
MIC [2]: 0.25 µg/mL (≈ 0.724 µM)
MIC [3]: 0.25 µg/mL (≈ 0.724 µM)
MIC [4]: 2 µg/mL (≈ 5.79 µM)
MIC [5]: 0.12 µg/mL (≈ 0.347 µM)
AUC [6]: 3800 ng·h/mL
Log k' [7]: 0.1421
MIC [8]: 0.25 µg/mL (≈ 0.724 µM)
MIC [9]: 0.06 µg/mL (≈ 0.174 µM)
MIC [10]: 0.03 µg/mL (≈ 0.0869 µM)
MIC [11]: 0.015 µg/mL (≈ 0.0434 µM)
MIC [12]: 0.015 µg/mL (≈ 0.0434 µM)
MIC [13]: 0.06 µg/mL (≈ 0.174 µM)
solubility [14]: 1.3 µg/mL (≈ 3.76 µM)

NC1CN(c2c(F)cc3c(=O)c(C(=O)O)cn(C4CC4)c3c2Cl)C1
pKa [15]: 5.96
Log k' [7]: -0.0264

C[C@H]1[C@H](N)CN1c1nc2c(cc1F)c(=O)c(C(=O)O)cn2C(C)(C)C
MIC [1]: 1 µg/mL (≈ 2.87 µM)
MIC [2]: 0.25 µg/mL (≈ 0.718 µM)
MIC [3]: 0.12 µg/mL (≈ 0.344 µM)
MIC [4]: 2 µg/mL (≈ 5.74 µM)
MIC [5]: 0.12 µg/mL (≈ 0.344 µM)
AUC [6]: 16500 ng·h/mL
Log k' [7]: 0.1644
MIC [8]: 0.12 µg/mL (≈ 0.344 µM)
MIC [9]: 0.12 µg/mL (≈ 0.344 µM)
MIC [10]: 0.015 µg/mL (≈ 0.0431 µM)
MIC [11]: 0.06 µg/mL (≈ 0.172 µM)
MIC [12]: 0.015 µg/mL (≈ 0.0431 µM)
MIC [13]: 0.06 µg/mL (≈ 0.172 µM)

C[C@H]1N(c2c(F)cc3c(=O)c(C(=O)O)cn(C4CC4)c3c2F)C[C@]1(C)O
MIC [1]: 0.5 µg/mL (≈ 1.37 µM)
MIC [2]: 0.25 µg/mL (≈ 0.686 µM)
MIC [3]: 0.12 µg/mL (≈ 0.329 µM)
MIC [4]: 2 µg/mL (≈ 5.49 µM)
MIC [5]: 0.12 µg/mL (≈ 0.329 µM)
Log k' [7]: 0.6899
MIC [8]: 0.12 µg/mL (≈ 0.329 µM)
MIC [9]: 0.5 µg/mL (≈ 1.37 µM)
MIC [10]: 0.015 µg/mL (≈ 0.0412 µM)
MIC [11]: 0.5 µg/mL (≈ 1.37 µM)
MIC [12]: 0.015 µg/mL (≈ 0.0412 µM)
MIC [13]: 1 µg/mL (≈ 2.74 µM)

CC[C@H]1[C@@H](O)CN1c1cc2c(cc1F)c(=O)c(C(=O)O)cn2C1CC1
MIC [1]: 8 µg/mL (≈ 23.1 µM)
MIC [2]: 0.5 µg/mL (≈ 1.44 µM)
MIC [3]: 1 µg/mL (≈ 2.89 µM)
MIC [4]: 8 µg/mL (≈ 23.1 µM)
MIC [5]: 0.5 µg/mL (≈ 1.44 µM)
Log k' [7]: 0.529
MIC [8]: 1 µg/mL (≈ 2.89 µM)
MIC [9]: 1 µg/mL (≈ 2.89 µM)
MIC [10]: 0.5 µg/mL (≈ 1.44 µM)
MIC [11]: 0.5 µg/mL (≈ 1.44 µM)
MIC [12]: 0.06 µg/mL (≈ 0.173 µM)
MIC [13]: 2 µg/mL (≈ 5.77 µM)

CC[N+](C)(C)C1CN(c2cc3c(cc2F)c(=O)c(C(=O)O)cn3C2CC2)C1
pKa [15]: 6.46

C[C@H]1[C@H](N)CN1c1c(F)cc2c(=O)c3c(=O)[nH]sc3n(C3CC3)c2c1F
MIC [1]: 0.25 µg/mL (≈ 0.661 µM)
MIC [2]: 0.12 µg/mL (≈ 0.317 µM)
MIC [3]: 0.06 µg/mL (≈ 0.159 µM)
MIC [4]: 1 µg/mL (≈ 2.64 µM)
MIC [5]: 0.12 µg/mL (≈ 0.317 µM)
Log k' [7]: 0.1134
MIC [8]: 0.12 µg/mL (≈ 0.317 µM)
MIC [9]: 0.06 µg/mL (≈ 0.159 µM)
MIC [10]: 0.03 µg/mL (≈ 0.0793 µM)
MIC [11]: 0.03 µg/mL (≈ 0.0793 µM)
MIC [12]: 0.06 µg/mL (≈ 0.159 µM)
MIC [13]: 0.12 µg/mL (≈ 0.317 µM)

C[C@H]1[C@H](N)CN1c1cc2c(cc1F)c(=O)c(C(=O)O)cn2CCF
MIC [1]: 2 µg/mL (≈ 5.93 µM)
MIC [2]: 1 µg/mL (≈ 2.96 µM)
MIC [3]: 1 µg/mL (≈ 2.96 µM)
MIC [4]: 2 µg/mL (≈ 5.93 µM)
MIC [5]: 1 µg/mL (≈ 2.96 µM)
Log k' [7]: -0.1459
MIC [8]: 1 µg/mL (≈ 2.96 µM)
MIC [9]: 0.12 µg/mL (≈ 0.356 µM)
MIC [10]: 0.12 µg/mL (≈ 0.356 µM)
MIC [11]: 0.12 µg/mL (≈ 0.356 µM)
MIC [12]: 0.25 µg/mL (≈ 0.741 µM)
MIC [13]: 0.25 µg/mL (≈ 0.741 µM)

C[C@H]1[C@H](N)CN1c1c(F)cc2c(=O)c(C(=O)O)cn(CCF)c2c1Cl
MIC [1]: 0.5 µg/mL (≈ 1.34 µM)
MIC [2]: 0.25 µg/mL (≈ 0.672 µM)
MIC [3]: 0.25 µg/mL (≈ 0.672 µM)
MIC [4]: 1 µg/mL (≈ 2.69 µM)
MIC [5]: 0.12 µg/mL (≈ 0.323 µM)
Log k' [7]: 0.0166
MIC [8]: 0.12 µg/mL (≈ 0.323 µM)
MIC [9]: 0.03 µg/mL (≈ 0.0807 µM)
MIC [10]: 0.03 µg/mL (≈ 0.0807 µM)
MIC [11]: 0.03 µg/mL (≈ 0.0807 µM)
MIC [12]: 0.06 µg/mL (≈ 0.161 µM)
MIC [13]: 0.03 µg/mL (≈ 0.0807 µM)

C[C@H]1[C@@H](O)CN1c1c(F)cc2c(=O)c(C(=O)O)cn(C3CC3)c2c1F
MIC [1]: 2 µg/mL (≈ 5.71 µM)
MIC [2]: 0.25 µg/mL (≈ 0.714 µM)
MIC [3]: 0.25 µg/mL (≈ 0.714 µM)
MIC [4]: 8 µg/mL (≈ 22.8 µM)
MIC [5]: 0.25 µg/mL (≈ 0.714 µM)
Log k' [7]: 0.462
MIC [8]: 0.25 µg/mL (≈ 0.714 µM)
MIC [9]: 0.5 µg/mL (≈ 1.43 µM)
MIC [10]: 0.015 µg/mL (≈ 0.0428 µM)
MIC [11]: 0.25 µg/mL (≈ 0.714 µM)
MIC [12]: 0.015 µg/mL (≈ 0.0428 µM)
MIC [13]: 0.5 µg/mL (≈ 1.43 µM)

From ChEMBL document CHEMBL1127424, “7-azetidinylquinolones as antibacterial agents. 2. Synthesis and biological activity of 7-(2,3-disubstituted-1-azetidinyl)-4-oxoquinoline- and -1,8-naphthyridine-3-carboxylic acids. Properties and structure-activity relationships of quinolones with an azetidine moiety” (J Med Chem, 1994)
